Compounds with a hit are over-represented: about 0.61% of the library has one in this group of screens.
CFTR F508del cor: F508del CFTR correction, initial screen, CFBE line, single point; activity (quench increase), % at 7.58 µM; CFBE cells, YFP halide quenching; stimulated with forskolin plus potentiator P3; % fluorescence drop versus neutral controls; 350,000 compounds, 0.36% hits;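 active = mean added fluorescence quench of at least 8% versus neutral control, with both replicates also reaching 8%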;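 note: cells transiently co-express mutant CFTR-F508del with the halide-sensitive YFP; corrector assay measuring rescue of mutant channel to the surface after 24 h compound exposure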
E-selectin induc: E-selectin induction in HUVECs, primary screen, imaging, HUVEC, immunofluorescence imaging, single point; AID 686992, 2013; normalized: neutral wells 0, TNF-alpha wells 100; activation, % at 7.58 µM; P16581; 260,000 compounds, 0.37% hits;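 active = mean E-selectin-positive cell signal at least 10% of the positive control, reached in at least 60% of replicates, without over 20% cell loss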
Target sequence (P16581 whole entry, looked up): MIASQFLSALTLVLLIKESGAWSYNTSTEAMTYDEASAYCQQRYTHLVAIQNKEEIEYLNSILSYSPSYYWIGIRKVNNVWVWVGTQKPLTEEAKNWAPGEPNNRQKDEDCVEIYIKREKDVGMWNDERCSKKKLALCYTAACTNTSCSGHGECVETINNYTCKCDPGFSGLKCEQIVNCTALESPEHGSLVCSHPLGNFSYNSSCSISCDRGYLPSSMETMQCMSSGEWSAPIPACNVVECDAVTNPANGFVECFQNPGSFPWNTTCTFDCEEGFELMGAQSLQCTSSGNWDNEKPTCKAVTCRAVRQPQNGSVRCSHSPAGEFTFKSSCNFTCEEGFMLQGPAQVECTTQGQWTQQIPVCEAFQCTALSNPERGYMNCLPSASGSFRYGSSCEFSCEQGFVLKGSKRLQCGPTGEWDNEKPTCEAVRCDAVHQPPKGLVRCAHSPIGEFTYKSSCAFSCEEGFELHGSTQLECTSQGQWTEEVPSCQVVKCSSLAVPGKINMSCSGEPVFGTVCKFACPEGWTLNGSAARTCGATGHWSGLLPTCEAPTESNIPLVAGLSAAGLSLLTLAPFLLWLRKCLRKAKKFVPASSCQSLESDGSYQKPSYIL
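Assay system: HUVEC, human umbilical vein endothelial cells / Amount: 3,000 HUVEC/well / Controls: TNF-alpha positive control, DMSO neutral control / Compound dosing: single concentration / Medium: EGM-2 over gelatin coat / Evaluation: percent E-selectin-positive cells / Signal: immunofluorescence imaging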
XiGFP reactiv: activators of inactive X chromosome reactivation, primary screen, imaging, XiGFP fibroblasts, GFP high-content imaging, set 2 | XiGFP mouse fibroblasts, % GFP-positive cells imaging, 3 d; cells co-treated with 5-aza-dC sensitizer; scaled so ellipticine positive control = 100% | activation, % at 7.58 µM | 360,000 compounds, 0.055% hits | AID 743238, 2013;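 active = mean normalized replicate activation at least 10% and every replicate at or above 10%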
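Material: XiGFP fibroblasts, SV40-immortalized; Buffer or medium: DMEM containing 5-aza-dC; Compound dosing: single point; Times: 3 days compound exposure.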
A number is an active result; i = inactive; nt = no result given; ! = not confirmed by another sample.

SMILES | CFTR F508del cor | E-selectin induc | XiGFP reactiv
COc1ccc(CNC(=O)C[C@@H]2C=C[C@@H](NC(=O)CN(C)C)[C@H](CO)O2)cc1 | i | i | i
Cc1cccc(C(=O)N(Cc2ccco2)c2c(N)n(Cc3ccccc3)c(=O)[nH]c2=O)c1 | 28.3 | i | i
C[C@@H]1CN([C@H](C)CO)C(=O)CCCn2cc(nn2)CO[C@@H]1CN(C)C(=O)Oc1ccccc1 | i | i | i
CC1(C(=O)NCc2ccccc2)Cc2c(-c3ccc(C(N)=O)cc3)ccnc2O1 (centres undefined) | 15 | i | i
C[C@@H]1CN([C@H](C)CO)C(=O)CCCn2nncc2CO[C@@H]1CN(C)Cc1ccc2c(c1)OCO2 | i | i | i
O=C(c1ccccc1)N1CC2(C1)[C@H](c1ccccc1)[C@@H](CO)N2CC1CC1 | i | i | i
COc1ccc(Nc2ccccc2N)cc1 | i | 37.4 | i
C[C@@H](NC(=O)C[C@@H]1CC[C@@H](NC(=O)C2CCOCC2)[C@H](CO)O1)c1ccccc1 | i | i | i
C=CCN=c1scc(-c2ccccc2)n1/N=C/c1ccccn1 | 8.4! | i | i
C[C@H]1CN([C@@H](C)CO)C(=O)Cc2cc(NC(=O)Nc3ccc4c(c3)OCO4)ccc2O[C@@H]1CN(C)C(=O)Nc1ccc2c(c1)OCO2 | i | i | i
COc1ccc(S(=O)(=O)Nc2ccc3c(c2)CC(=O)N([C@H](C)CO)C[C@H](C)[C@@H](CN(C)C(=O)NC2CCCCC2)O3)cc1 | i | 53 | i
C[C@H]1CN([C@@H](C)CO)C(=O)c2cccc(NC(=O)c3cnccn3)c2O[C@@H]1CN(C)C | i | nt | i
C[C@@H]1CCCCO[C@H](CN(C)C(=O)CCC(F)(F)F)[C@@H](C)CN([C@@H](C)CO)C(=O)c2cc(NS(C)(=O)=O)ccc2O1 | i | i | i
C[C@@H]1CN([C@@H](C)CO)C(=O)Cc2cc(NC(=O)NC3CCCCC3)ccc2O[C@H]1CN(C)Cc1ccc(Cl)c(Cl)c1 | i | i | i
CN(C)C(=O)[C@H]1[C@H](CO)[C@H]2Cn3c(ccc(-c4ccccc4)c3=O)[C@H]2N1CCC(F)(F)F | nt | i | i
O=C(N[C@H]1C=C[C@H](CC(=O)N2CCN(c3ccccc3)CC2)O[C@@H]1CO)c1ccncc1 | i | i | i
CN1C(=O)c2cc(NC(=O)c3cccc(F)c3)ccc2OC[C@@H]2O[C@@H](CC(=O)NCC3CC3)CC[C@@H]21 | i | i | i
O=C(C1CCCCC1)N1CC(=O)N2[C@H](CO)[C@H](c3ccc(C#CCc4ccccc4)cc3)[C@H]2C1 | i | i | i
COc1ccc(S(=O)(=O)N(C)C[C@H]2Oc3ccc(NC(=O)Nc4ccc5c(c4)OCO5)cc3CC(=O)N([C@H](C)CO)C[C@H]2C)cc1 | i | 36 | i
CN(C)c1ccc2c(c1)[C@@H]1C[C@@H](CC(=O)NCc3ccc(-c4ccccc4)cc3)O[C@@H](CO)[C@@H]1O2 | i | i | i
CCCNC(=O)Nc1ccc2c(c1)C(=O)N(C)C[C@@H](OC)[C@H](C)CN(CCC(F)(F)F)[C@H](C)CO2 | i | i | i
COc1ccc2c3c(n(C)c2c1)[C@@H](CO)N(C(=O)Nc1ccc(F)cc1)CC31CN(C(=O)c2ccc3c(c2)OCO3)C1 | i | i | i
CN(Cc1nc(CCc2ccccc2)no1)Cc1cccs1 | i | i | 40
CCc1nc(=O)c(-c2ccccc2)c(C)n1-c1ccccc1 | i | 43.3 | i
CC(C)NC(=O)Nc1ccc2c(c1)C(=O)N([C@H](C)CO)C[C@H](C)[C@@H](CN(C)Cc1ccc(C(F)(F)F)cc1)O2 | i | i | i
Cc1ccc(-c2ccc3c(c2)O[C@H](CN(C)Cc2ccccn2)[C@@H](C)CN([C@H](C)CO)S3(=O)=O)cc1 | 16 | i | i
O=C(C[C@@H]1CC[C@H](NC(=O)c2ccc(F)cc2)[C@@H](CO)O1)NCCc1ccncc1 | i | i | i
CNC(=O)C[C@H]1CC[C@@H]2[C@@H](COc3ccc(NC(=O)c4cccc(F)c4)cc3C(=O)N2C)O1 | i | i | i
